Assay outcomes from PubChem.
A selection: hits, their analogues and other compounds. The true share with any hit is near 3%.
Casp6 inh: human caspase-6 inhibitors, primary screen, biochemical, VEID-R110 fluorescence, single point, set 2; inhibition, % at 12.5 µM; purified caspase-6, Z-VEID-R110 cleavage fluorescence; P55212; 350,000 compounds, 0.53% hits;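 active = mean inhibition across replicates at least about 35%, with every replicate also reaching that limit, limit read from the data; inconclusive = only one of the two criteria met; inactive = neither criterion met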;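 note: 0% = median of neutral control wells and 100% = no fluorescence left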
Target sequence (P55212 24-179 limits assumed): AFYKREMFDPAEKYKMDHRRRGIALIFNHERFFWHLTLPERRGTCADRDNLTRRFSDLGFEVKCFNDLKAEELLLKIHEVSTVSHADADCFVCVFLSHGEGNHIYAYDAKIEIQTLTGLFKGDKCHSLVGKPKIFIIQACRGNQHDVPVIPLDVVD
Target sequence (P55212 194-293 limits assumed): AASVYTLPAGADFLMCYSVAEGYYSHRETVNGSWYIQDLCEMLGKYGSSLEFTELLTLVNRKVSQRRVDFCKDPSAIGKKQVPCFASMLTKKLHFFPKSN
MITF act: activators of MITF-driven TRPM1 promoter reporter, primary screen, cell-based, SK-MEL-5, luciferase, single point. SK-MEL-5 TRPM1-promoter luciferase, 24 h; % of positive control, neutral wells = 0. activation, % at 12.5 µM. 300,000 compounds, 0.75% hits. AID 588334, 2011;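 active = mean activation of at least 80% with every replicate also reaching 80%; inconclusive = mean reaches 80% but some replicate falls short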;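 note: 0% = neutral control wells and 100% = parthenolide positive control wells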
Wnt bcat act: Wnt/beta-catenin pathway activators, primary screen, cell-based, plate reader, single point | Wnt/beta-catenin reporter cell assay, activator | activation, % at 9.35 µM | 300,000 compounds, 1.2% hits | AID 743398, 2014; in the data active = activation above about 30%, passing the limit was not always enough; inconclusive = no clear call, values can overlap the other calls;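 note: 0% = neutral control wells and 100% = positive control wells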
esBAF inh: Bmi1 luciferase reporter increase in mESCs, primary screen, esBAF inhibitor project, mouse ES cells, Bmi1 luciferase knock-in, single point | 24 h; 100% = twice the neutral-well signal | reporter increase, % at 12.5 µM | 350,000 compounds, 2% hits; in the data active = activation above about 40%; inconclusive = no clear call, values can overlap the other calls;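 note: 0% = median of the plate's neutral control wells and 100% = double that signal; a rise in the Bmi1 reporter signal indicates esBAF inhibition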
XiGFP reactiv: activators of inactive X chromosome reactivation, primary screen, imaging, XiGFP fibroblasts, GFP high-content imaging, set 2. XiGFP mouse fibroblasts, % GFP-positive cells imaging, 3 d; cells co-treated with 5-aza-dC sensitizer; scaled so ellipticine positive control = 100%. activation, % at 7.58 µM. 360,000 compounds, 0.055% hits. AID 743238, 2013;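 active = mean normalized replicate activation at least 10% and every replicate at or above 10%; inconclusive = only one of the two criteria met; inactive = mean below 10% and not all replicates reach 10%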;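 note: 0% = median of on-plate neutral control wells and 100% = ellipticine 6 µM median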
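Assay system – SV40-immortalized XiGFP fibroblast cells, line 68-5-11 · Buffer or medium – DMEM supplemented with 5-aza-dC as sensitizing agent · Dosing – one concentration, pinned · Benchmarks – positive control ellipticine, 6 µM final · Times – 3 days compound exposure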
NSD2 inh: NSD2 histone methyltransferase inhibitors, primary screen, biochemical, AlphaScreen, single concentration, set 2 | Histone-lysine N-methyltransferase NSD2 (Homo sapiens), O96028 | NSD2 peptide methylation, 120 min | inhibition, % at 12.5 µM | 310,000 compounds, 0.54% hits | AID 743445, 2014; in the data active = inhibition above about 50%
Active calls of the source: *; ? = inconclusive; nt = no result given.

SMILES	Casp6 inh	MITF act	Wnt bcat act	esBAF inh	XiGFP reactiv	NSD2 inh
CN(C)c1ccc(C(=O)N=c2sccn2C)cc1[N+](=O)[O-]	-3	70	-4	56*	0	1
O=C(c1cc2cc(Br)ccc2o1)N1CCOCC1	-1	39	0	nt	0	0
CC(C)OC(=O)CSc1nc2c(cc1C#N)CCCCC2	-4	34	10	71*	0	32
CCCCNC(=O)c1ccc2c(OCC)n(CCCC)nc2c1	-3	-1	-3	-6	0	nt
Cc1ccc(C)n1/N=C1/NC(=O)CS1	nt	-5	-2	nt	nt	144*
Cc1ccoc1C(=O)Nc1cccc2ccccc12	-1	26	20	42*	0	1
CCOc1ccc2nc(N3CCOCC3)nc(C)c2c1	nt	99*	nt	34	nt	-9
Cc1nc(NCc2ccccc2)sc1C(=O)Nc1ccccc1	4	54	6	59*	1	-2
COc1ccc(C(=O)C=Cc2ccc(OCc3ccccc3)c(OC)c2)cc1OC	1	nt	2	16	1	0
CN1c2ccc(C#Cc3cccnc3)cc2[C@@H]2[C@@H](CCN2C(=O)C2CC2)[C@H]1CO	-2	nt	nt	-1	0	nt
COc1cc(C#Cc2c(-c3cncn3C)n(C)c3ccc(-c4cnc(N5CCOCC5)nc4)cc23)cc(OC)c1	1	89*	22	29	0	nt
COc1ccc(O)c(-c2cc(-c3cccc(Br)c3)n[nH]2)c1	nt	56	15	62*	nt	1
Cc1ccc(Nc2nnns2)cc1	nt	7	nt	nt	nt	-1
Clc1ccc(-c2nnc(-c3ccccc3)c(-c3ccccc3)n2)cc1	-1	nt	4	-4	0	0
CC(C)[C@H](NC(=O)OCc1ccccc1)C(=O)OCC(=O)c1ccccc1	2	?	35*	-11	0	-3
Cc1ccccc1COc1ccc(/C=C(\C#N)C(N)=O)cc1	0	36	5	6	0	-2
COc1ccc(-c2c3c(nc4sc(C(=O)Nc5ccccc5)c(N)c24)CCC3)cc1	nt	14	36*	53*	nt	1
CC(=O)c1ccc(NC(=O)CN(c2c(C)cccc2C)S(C)(=O)=O)cc1	4	32	4	56*	0	-2
CC(=O)Nc1cccc2c1O[C@H](CN(C)C(=O)NC(C)C)[C@@H](C)CN(C)C2=O	nt	nt	nt	nt	0	nt
COC(=O)c1ccc(Sc2nnnn2-c2ccccc2)c([N+](=O)[O-])c1	nt	-52	-16	46*	nt	-1
CC1CCC(NC(=O)c2ccc(NC(=O)CC3SC(N4CCCC4)=NC3=O)cc2)CC1 (stereo not drawn)	-4	76	28	66*	5	3
C=CCOC(=O)[C@H]1[C@@H]2C(=O)O[C@@H](c3ccccc3)[C@@H](c3ccccc3)N2[C@@H](c2ccc(OCCOC(=O)[C@H]3C[C@H]4C(=O)N[C@@H](Cc5ccccc5)C(=O)N4[C@H]3c3ccc(O)cc3)cc2)[C@]12C(=O)Nc1ccc(I)cc12	1	nt	nt	nt	nt	nt
CNC[C@H]1Oc2ccc(NC(=O)C3CCCCC3)cc2CC(=O)N([C@@H](C)CO)C[C@@H]1C	1	nt	nt	-5	0	nt
CSc1nc2sc(-c3ccccc3)cc2c(=O)n1N	nt	15	nt	57*	nt	-4
O=C(N/N=C/c1ccc(O)cc1O)C(=O)N/N=C/c1ccc(O)cc1O	39*	nt	-4	4	1	2
SMILES	Casp6 inh	MITF act	Wnt bcat act	esBAF inh	XiGFP reactiv	NSD2 inh
Cc1ccc(NC(=O)CCS(=O)(=O)c2cc3[nH]c(=O)c(=O)[nH]c3cc2C)cc1	37*	9	3	2	0	5
NS(=O)(=O)c1ccc(CCNC(=O)Cc2ccc(S(=O)(=O)N3CCOCC3)s2)cc1	1	-2	1	6	0	-3
Cc1ccc(Nc2nc(-c3ccncc3)cs2)cc1	-2	88*	43*	nt	5	-1
C[C@H](CO)N1C[C@H](C)[C@@H](CN(C)C(=O)Nc2ccc(C(F)(F)F)cc2)OCCCC[C@H](C)Oc2ccc(NC(=O)Nc3cccc4ccccc34)cc2C1=O	1	nt	nt	0	1	nt
CC(=O)c1ccc(N2Cc3ccccc3C2=NC(=O)c2cccs2)cc1	nt	94*	?	7	0	2
O=C1c2ccccc2C(=O)C1c1ccnc2ccccc12	nt	-35	43*	-45	nt	-14
CO[C@@H]1CN(C)C(=O)c2cc(NC(C)=O)ccc2OC[C@@H](C)N(C(=O)c2cnccn2)C[C@@H]1C	nt	nt	nt	-11	0	nt
CCOc1ccc(CCNC(=O)C2CC(C)=CCC2C(=O)O)cc1OCC (stereo not drawn)	36*	-5	-2	-7	0	-3
C[C@H]1CN([C@@H](C)CO)S(=O)(=O)c2ccc(C3=CCCC3)cc2O[C@H]1CN(C)S(C)(=O)=O	nt	nt	nt	nt	-1	nt
C[C@H]1CN([C@@H](C)CO)C(=O)c2cc(C#CCN(C)C)cnc2O[C@H]1CN(C)C(=O)CCN1CCCCC1	2	nt	nt	2	0	nt
Cc1cc(OCC(=O)NC(C)(C)C)ccc1Cl	-2	74	7	62*	0	-2
CCCOC(=O)Nc1nc2ccccc2o1	nt	22	37*	18	nt	4
CC1CCC(NC(=O)C2CCN(S(=O)(=O)c3ccc4nc5c(c(C(=O)O)c4c3)CC(C)CC5)CC2)CC1 (stereo not drawn)	21	1	-2	2	0	8
O=C(O)c1ccc(N/N=C2/CCCc3ccccc32)cc1	4	42	17	59*	0	27
COc1ccc(CN(C)C[C@H]2OCCCC[C@H](C)Oc3ccc(NC(=O)Nc4ccccc4)cc3C(=O)N([C@H](C)CO)C[C@H]2C)cc1	nt	nt	nt	0	0	nt
COc1ccc(-c2c(-c3cc(OC)cc(OC)c3)n(C)c3ccc(Br)cc23)cc1	-3	-2	1	4	0	nt
CCCC#Cc1cnc2c(c1)C(=O)N([C@H](C)CO)C[C@H](C)[C@H](CN(C)Cc1ccc3c(c1)OCO3)O2	nt	nt	nt	nt	0	nt
C[C@@H]1CN([C@H](C)CO)C(=O)c2cccc(NC(=O)c3nc4ccccc4s3)c2O[C@H]1CN(C)Cc1ccncc1	5	nt	nt	11	0	nt
N#Cc1c(SCC(=O)Nc2ccc(Cl)cc2Cl)sc2c(O)cc(=O)[nH]c12	40*	11	1	-4	0	nt
